# In ChEMBL document CHEMBL4513216, “Probing the Open Global Health Chemical Diversity Library for Multistage-Active Starting Points for Next-Generation Antimalarials” (ACS Infect Dis, 2020):
# Test: Toxicity liver stage against HepG2, at 10uM
# Format: cell-based
# Set-up: test concentration 10 uM, cell line HepG2-A16-CD81EGFP
# Details: human, HepG2-A16-CD81EGFP cells; read-out: INHIBITION
# Summary of the method: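 Uninfected HepG2-A16-CD81EGFP cells, 3 × 10^3 per well, 1536-well, plated on prespotted compound at 10 μM final, parasite-free screening media added to match infected plates; puromycin 10 μM positive, DMSO 0.5% negative; run in parallel with 48 h PbLuc assay at 37 °C, 5% CO2; viability by CellTiter-Glo luminescence, normalized to controls.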
row,Structure (SMILES),cytotoxicity at 10 µM [%]
1,COc1cccc(N2CCN(C(=O)c3noc4c3CCCCC4)CC2)c1,9.4
2,COc1ccc(O[C@H]2COCCN(Cc3cccc4c3OCO4)C2)cc1,0.375
3,CN1C(=N)NC(=O)/C1=C/c1ccc(-c2ccc(Br)cc2)o1,5.39
4,CC(C)CN1CC(O)CN(S(=O)(=O)c2ccccc2)CC1=O (configuration not stated),1.74
5,Cc1ccsc1C(O)CNS(=O)(=O)Cc1ccc(F)cc1 (configuration not stated),-4.38
6,Cc1ccc(CN2CCCn3c(nc(Cn4ccnc4)cc3=O)C2)o1,5.89
7,O=C(c1cc(-n2cnnn2)ccc1Cl)N1CCN(c2ccccc2)CC1,11.3
8,COc1cccc(C2CC(=O)Nc3c2c(=O)n(C)c2ncnn32)c1 (configuration not stated),-0.549
9,COc1cc(C)c2c(c1C)C[C@@H](C(C)C(=O)O)CC2 (some centres not stated),4.98
10,CNC(=O)c1cccnc1Oc1ccccc1,2.84
11,N#Cc1cccc(C(=O)N2CCc3ncc(Cn4cccn4)n3CC2)c1,5.84
12,Cc1ccc2c(c1)CCC21CCN(C(=O)CO)CC1,-8.13
13,Cc1cc(C(=O)NCc2ccco2)nn1C,-2.8
14,CCc1noc(C2CCN(C(=O)CCn3nc(C)cc3C)CC2)n1,-9.52
15,CN(C)Cc1cn(-c2ccccc2C(=O)NCCC2CCCN2C)cn1 (configuration not stated),4.08
16,Cc1cc(-c2cnc(N3CCCC3)nc2C(C)C)on1,5.14
17,CCOCCN1CCC(c2cncc(C)n2)CC1,-2.58
18,COCCC(=O)N1CCCC([C@@H]2C[C@H](C(F)F)n3ncnc3N2)C1 (some centres not stated),-1.28
19,Nc1nc(N)c2c(n1)OC1(CCCN(Cc3nccs3)CC1)C2 (configuration not stated),-2.25
20,c1ccc(Cc2cncc(C3CCCN3C3CCOCC3)n2)cc1 (configuration not stated),1.4
21,COc1ccccc1C1CNCCN1C(C)=O (configuration not stated),3.6
22,COc1cccc(S(=O)(=O)N2C[C@@H](O)[C@H](N(C)C)C2)c1,5.76
23,Cc1sc2c(C3CCCN(C)C3)nc(C)n2c1C (configuration not stated),-26.9

row,Structure (SMILES),cytotoxicity at 10 µM [%]
1,O=C(c1ccc(F)cc1)N1CCOC(c2nc(-c3ncccn3)no2)C1 (configuration not stated),-12.4
2,O=C(N[C@@H]1CN(Cc2ccc(F)cc2)C[C@H]1O)c1cscn1,-11.7
3,O=C(C1CCCC1)N1CC2(CCN(C3COC3)C2)Cc2ccccc21 (configuration not stated),10.1
4,O=C(Cc1c[nH]c2ncccc12)NCC(O)c1ccsc1 (configuration not stated),5.46
5,N#Cc1cccc(CNc2ccc(F)cc2OCCO)c1,-2.03
6,NC(=O)c1cnc(NC(=O)CCc2ccco2)c(Cl)c1,3.42
7,CC(C)c1nnc2n1CCN(Cc1cc(Cl)c3c(c1)OCCO3)C2,0.549
8,COc1ccccc1CC(=O)N(C)Cc1cc(C)on1,4.76
9,COCCN(CC(F)F)c1cc(C(F)(F)F)nc2ncnn12,4.11
10,Cc1ccc(-c2nnc(NC(=O)c3ccn(C)c(=O)c3)[nH]2)s1,-1.15
11,Cc1cc(C[S+]([O-])Cc2ccccc2F)on1 (configuration not stated),-8.37
12,CN(C)c1ccc(C(=O)Nc2ccn(Cc3ccccn3)n2)cn1,-0.677
13,O=C(CCN1CCc2cncnc2C1)N1CCc2sccc2C1,2.37
14,O=C(Nc1ccc(F)cc1)C1CCN(Cc2noc(C3CC3)n2)CC1,4.05
15,CN(CC1CCC1)C(=O)Nc1cccnc1-n1cncn1,2.86
16,COc1cc(C2(C(=O)NC3CCC4(CC3)OCCO4)CC2)ccc1C,-13.2
17,N#Cc1ccc(S(=O)(=O)NCCn2ccnc2)cc1Cl,22.5
18,CNC(=O)C1Cc2ccccc2CN1CCc1cccs1 (configuration not stated),-0.837
19,CNC(=O)C1Cc2ccccc2CN1CCCc1ccccc1 (configuration not stated),4.23
20,NC(=O)C1CCN(CCc2ccc(NCc3ccoc3)cc2)CC1,-26.2
21,CC(NC1CCN(C(=O)C2CCCCC2)CC1)c1nccs1 (configuration not stated),-4.22
22,CC(C)c1nnc2n1CCN(C(=O)c1ccccc1OCC1CC1)C2,10.5
23,CCN(CC)Cc1ccc(C(=O)NC2CCc3cc(F)ccc32)o1 (configuration not stated),-9.03

row,Structure (SMILES),cytotoxicity at 10 µM [%]
1,Cc1csc(C2CCCCN2C(=O)CCCn2cccn2)n1 (configuration not stated),-0.89
2,CNC(=O)Cc1ccccc1NC(=O)C1CCN(C2CCCCC2)C1 (configuration not stated),-0.355
3,Cc1cccc(S(=O)(=O)NC(=O)c2ccc3c(c2)nnn3C)c1,-8.97
4,Cc1cscc1C(=O)NC1CC(=O)N(C(C)C)C1=O (configuration not stated),-6.51
5,CC(NC(=O)c1cccnc1N(C)C)c1ccccc1Cl (configuration not stated),-4.97
6,OCCCN(CCc1cccc(F)c1)C1CC1,-8.9
7,Cc1nnc(CN(C)Cc2nc3c(s2)CCCC3)o1,-1.42
8,CN(Cc1cccc(O)c1)Cc1cnn(C)c1,-0.198
9,Cc1c(CNC(=O)C2CCCN2C(=O)C2CC2)oc2ccccc12 (configuration not stated),5.6
10,Cc1ncc(CN(C)CC(O)c2ccc(OC(F)(F)F)cc2)s1 (configuration not stated),9.99
11,CNC(=O)C(C)CN(C)C(=O)Nc1ccc(F)c(-n2cccc2)c1 (configuration not stated),-2.07
12,CCN(CC)C(=O)Nc1cc2c(cc1SC)OCCO2,-7.87
13,O=C(Nc1cccc(OCc2ccc(F)cc2)c1)C1COCCO1 (configuration not stated),1.18
14,CN(C)CCN(Cc1ccc(Cl)cc1)C(=O)c1cc[nH]n1,5.65
15,Cn1ccnc1-c1cccc(NC(=O)NCCCO)c1,-6.77
16,COCC(=O)N1CC[C@@H]2O[C@@H](C)C[C@H]2C1,-69.6
17,CC(C)CC(=O)N1CC(=O)c2sc(NC3CCCCC3)nc2C1,-7
18,COc1cccc(N2CCN(Cc3ccc4[nH]ccc4c3)CC2=O)c1,4.59
19,CCc1nc(CN(C)C(=O)C2CC(=O)N(c3cccc(O)c3)C2)no1 (configuration not stated),-10.2
20,CCc1ncc2c(n1)CN(C(=O)CNC(=O)C(C)C)C2,7.28
21,CC(=O)N1CCN(Cc2ccc(F)c(C(F)(F)F)c2)CC(O)C1 (configuration not stated),-6.87
22,CS(=O)(=O)NCCC(=O)N1Cc2cnc(-c3ccccc3)nc2C1,-4.65
23,Cc1noc(C)c1CN(Cc1cccnc1)C1CN2CCC1CC2 (configuration not stated),1.91

row,Structure (SMILES),cytotoxicity at 10 µM [%]
1,CCCc1nnc(N2C[C@@H](C)[C@@](C)(O)C2)s1,1.22
2,CC(C)c1nnc(CN2C(=O)OC[C@@H]2C(C)C)o1,14.3
3,CC(C)CS(=O)(=O)CCNc1ncccn1,-2.43
4,CCOCCc1nc(Cc2ccccc2)n[nH]1,7.9
5,Cc1nc(CNC(=O)c2cc(COc3cccc(F)c3)[nH]n2)n[nH]1,-2.52
6,CC(Cn1cncn1)Nc1ccc(-c2nccn2C)nn1 (configuration not stated),-3.73
7,CNC(=O)CN(C)c1nc(-c2ccc(C(N)=O)cc2)nc2c1CCNC2,3.62
8,NC(=O)c1ccnc(N2CCCC(CO)(Cc3ccccc3)C2)c1 (configuration not stated),11.6
9,Cc1ccc(F)cc1NC(=O)C1CCCN1C(=O)C(C)C (configuration not stated),-4.93
10,O=C(CCc1cc2n(n1)CCCN(Cc1ccccc1F)C2)NC1CC1,-12.8
11,COc1ccc(NC(=O)CCC2CCCN(Cc3ncon3)C2)c(C)c1 (configuration not stated),0.523
12,Cn1ccnc1CN1CCOCC(Cc2ccccn2)C1 (configuration not stated),7.17
13,Cc1cncc(C2CCCN(Cc3cccn3C)C2)n1 (configuration not stated),8.25
14,CCc1nnc2n1CCN(C(=O)c1cc3cc(C)ccc3[nH]1)C2,0.893
15,Cn1nnc2cc(C(=O)N3CCC(Nc4cccnn4)CC3)ccc21,-2.85
16,O=C(COC1CCCCC1)NS(=O)(=O)c1ccc2c(c1)OCCCO2,3.85
17,Cc1cnc2c(S(=O)(=O)NC3CCS(=O)(=O)C3)cccc2c1 (configuration not stated),-2.28
18,CN(CC(=O)N1CCC(N(C)c2ccccc2)CC1)c1cnccn1,-6.6
19,CCc1nnc2n1CCN(Cc1cc(Cl)c3c(c1)OCCO3)C2,-8.95
20,O=C(Nc1ccccn1)N(CCO)Cc1ccccc1Br,-14.4
21,CCOc1ncccc1C(=O)N1CCCC1Cn1cc(C)cn1 (configuration not stated),0.787
22,O=C(c1cnc(-c2cnccn2)s1)N1CCCC(n2cccn2)C1 (configuration not stated),-9.04
23,Cc1ncsc1C(=O)NC1CCN(CC(=O)N(C)c2ccccc2)CC1,1.26

row,Structure (SMILES),cytotoxicity at 10 µM [%]
1,Clc1ccccc1-c1nc(CNC2CCc3ncnn3C2)cs1 (configuration not stated),-4.28
2,Cc1cccn2cc(CC(=O)N3CCCC(n4cncn4)C3)nc12 (configuration not stated),-7.31
3,CC(Nc1cccc(CN2CCOC2=O)c1)C(=O)N1CCNC1=O (configuration not stated),-1.63
4,CNS(=O)(=O)c1ccc(C(=O)NC2CCc3nc(C)cn3C2)o1 (configuration not stated),-12.3
5,CC(NC(=O)N(C)Cc1ccsc1)c1ccc2c(c1)NC(=O)CO2 (configuration not stated),-7.77
6,Cc1cc(C)n(C2CCCN(C(=O)Cc3csc(C)n3)C2)n1 (configuration not stated),-10.4
7,CN(Cc1ncc(C(C)(C)C)o1)C1CCCN(c2cccnn2)C1 (configuration not stated),-16.1
8,Cc1cnc(CN2CCCC(c3cc(C(F)(F)F)[nH]n3)C2)cn1 (configuration not stated),-0.168
9,Cc1nc(-c2ccco2)ccc1C(=O)N1CCCC1Cn1cccn1 (configuration not stated),5.61
10,Cc1cccc(-c2[nH]ncc2CNCC2CCN(CC(C)O)CC2)c1 (configuration not stated),-10.1
11,O=C(c1ccc2c(c1)OCO2)N1CCCC(n2cccn2)C1 (configuration not stated),-8.4
12,Cc1cccc(-n2cc(C(=O)N3CCCC(n4ccnc4)C3)nn2)c1 (configuration not stated),5.39
13,O=S(=O)(c1ccc(Cl)cc1)N1CCc2nc(C3CCNCC3)ncc2C1,-17.3
14,O=C(NCC1CCOCC1)[C@H]1C[C@@H]2CCN(Cc3ccncc3)C[C@@H]2O1,-14.1
15,Cc1noc(C)c1CN1CCCC2(C1)CN(Cc1nccn1C)CCO2 (configuration not stated),7.69
16,Cc1noc(C)c1C(=O)N1CC[C@]2(C[C@@H](OCc3cccnc3)CO2)C1,-79.7
17,O=C(NCc1ccco1)[C@@H]1CCO[C@@H]2CCN(c3ccncn3)C[C@H]21,0.118
18,O=C1[C@H]2CN(Cc3cccs3)C[C@H]2CN1CCN1CCCC1,-12.7
19,CS(=O)(=O)N1C[C@H]2CC[C@@H](C1)N(Cc1ccsc1)C2,44.7
20,CCSCCNC(=O)c1ccc(S(=O)(=O)N2C[C@H]3C[C@@H]2CN3)cc1,-1.98
